The list is not random: actives were taken first. Their share in the collection is about 1.1%.
G6PDH CS – L. mesenteroides G6PDH inhibitors, counter-screen for G6PDH-coupled screening assays, biochemical, Leuconostoc mesenteroides enzyme; inhibition, % at 5 µM; AID 1020, 2008; Purified L. mesenteroides G6PDH, diaphorase/resazurin coupled fluorescence, 45 min; 200,000 compounds, 0.12% hits; in the data active = inhibition above about 50%
PMI act satM6P – human PMI activators, high substrate, primary screen, biochemical, fluorescence intensity, near-saturating mannose 6-phosphate; coupled PMI enzyme assay, resazurin fluorescence, 20 min; stronger effect = higher value; 1 = untreated enzyme, 0 = substrate-free blank; 190,000 compounds, 0.34% hits; activation factor at 20 µM;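 active = activation factor of 2 or more at 20 µM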
Target sequence (P34949 whole entry, looked up): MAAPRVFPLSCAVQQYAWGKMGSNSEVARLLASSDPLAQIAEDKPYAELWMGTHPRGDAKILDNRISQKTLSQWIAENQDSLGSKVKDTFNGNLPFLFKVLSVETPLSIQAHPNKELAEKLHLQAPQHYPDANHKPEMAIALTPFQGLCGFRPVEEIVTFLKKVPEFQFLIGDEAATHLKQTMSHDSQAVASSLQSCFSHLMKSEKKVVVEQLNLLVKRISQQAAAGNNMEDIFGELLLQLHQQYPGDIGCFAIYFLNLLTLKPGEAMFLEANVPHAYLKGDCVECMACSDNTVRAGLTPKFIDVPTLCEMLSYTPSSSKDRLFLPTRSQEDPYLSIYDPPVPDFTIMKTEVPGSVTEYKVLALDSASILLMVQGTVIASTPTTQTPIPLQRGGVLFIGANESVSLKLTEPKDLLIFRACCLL
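Test system: human phosphomannose isomerase with PGI, G6PDH, diaphorase coupling enzymes; Amount: PMI at 15 ng/mL final; Reagent: Mannose-6-phosphate 1.0 mM (near-saturating) plus 0.22 mM NADP+; Timing: 20 min, room temperature; Technique: resorufin fluorescence at Ex 544/Em 590 nm; Dosing: 20 µM single dose.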
Diaph act CS – compounds boosting diaphorase resazurin reduction – biochemical, uHTS, resorufin fluorescence, counter-screen for diaphorase-coupled primary assays, primary screen; Diaphorase/resazurin coupled assay, 16 min; stronger effect = higher value; 1 = vehicle wells, 0 = NADH-free wells; activation factor at 20 µM; 190,000 compounds, 0.005% hits;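 active = diaphorase activity raised at least twofold by the compound at 20 µM; inactive = activation factor below 2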
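Test system: Clostridium kluyveri diaphorase, purified enzyme. Buffer or medium: 50 mM HEPES pH 7.4 buffer plus MgCl2 and Tween 20. Also added: 0.114 mM NADH and 0.1 mM resazurin, final amounts. Dosing: compound 20 µM once, DMSO 1%. Schedule: 16 min enzyme reaction, ambient temperature. Detection: fluorescence of resorufin, 544 nm excitation, 590 nm emission.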
Diaphorase inh – diaphorase inhibitors and chemical oxidizers, primary screen, counter-screen for diaphorase-coupled primary assays, biochemical, uHTS, resorufin fluorescence | inhibition, % at 20 µM | AID 1217, 2008 | 190,000 compounds, 0.69% hits | diaphorase resazurin-to-resorufin fluorescence, NADH, 16 min; bacterial (C. kluyveri) enzyme, not human;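 active = primary screen inhibition at 20 µM above a set limit, cut at about 50% in these data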;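 also: plate controls were DMSO with full reaction for no effect and wells lacking NADH for full effect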
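Test system: Clostridium kluyveri diaphorase enzyme / Quantity: diaphorase at 0.14 U/mL in enzyme working solution / Incubation: 16-min room-temperature incubation before reading / Benchmarks: NADH-free wells as positive control, DMSO-only neutral wells / Signal: resorufin fluorescence 544/590 nm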
PMI act – activators of human PMI, primary screen, biochemical, fluorescence intensity, near-Km mannose 6-phosphate; purified human PMI, coupled resazurin fluorescence, 20 min; stronger effect = higher value; 1 = vehicle control, 0 substrate-free wells; activation factor at 20 µM; 190,000 compounds, 0.005% hits;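 active = activation factor of 2 or more at 20 µM, relative to plate controls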
Active calls of the source: *.

SMILES | G6PDH CS | PMI act satM6P | Diaph act CS | Diaphorase inh | PMI act
O=C(Nc1cccn(Cc2c(F)cccc2Cl)c1=O)NC1CCCCC1 | 9 | 0.8 | 1 | 4 | 0.9
O=C(Nc1ccccc1N1CCCC1)c1cccnc1 | 5 | 2.1* | 0.9 | 14 | 1.6
CCOC(=O)N1CCN(S(=O)(=O)c2cc([N+](=O)[O-])ccc2C)CC1 | -5 | 0.9 | 0.9 | 8 | 0.9
CC(=O)N/N=C/c1c(C)[nH]n(-c2ccccc2)c1=O | 18 | 0.9 | 0.4 | 56* | 0.7
CCOC(=O)C(C)On1c(-c2ccc(Cl)cc2)nc2ccc([N+](=O)[O-])cc21 (stereo not given) | -3 | 2* | 0.7 | 29 | 1.4
COc1ccc(C=Nc2ccc3[nH]ncc3c2)c(O)c1 | 40 | 0.4 | 0.3 | 66* | 0.5
CCOc1cc(/C=N/N=C(N)N)ccc1OCc1ccc(Cl)cc1 | -2 | 1.2 | 2* | -100 | 1.1
CC(=O)CCc1c(C)c2cccc(C)c2[nH]c1=O | 6 | 0.9 | 0.8 | 23 | 0.9
COCCOC(=O)C1=C(C)NC2=C(C(=O)CCC2)C1c1cc2c(cc1Br)OCO2 (stereo not given) | 11 | 1 | 0.9 | 9 | 1
CNc1ccc(Br)cc(C(=O)/C=C/c2ccc3c(c2)OCO3)c1=O | 39 | 1 | 0.4 | 57* | 0.8
c1ccc(-c2nnc(CN3CCCc4ccccc43)o2)cc1 | 4 | 2.1* | 1 | 0 | 1.5
O=S(=O)(Nc1ccc2c(c1)nc1n2CCN(Cc2ccccc2)C1)c1ccc(Cl)cc1 | -1 | 2.2* | 0.9 | 12 | 1.6
CC1=C(C)C(=O)C(CCCCC#CCCCC#CCO)=C(C)C1=O | 57* | 0.8 | 0.6 | 44 | 1.1
CCC(CC)C(=O)NCCc1cc2ccc(C)cc2[nH]c1=O | -10 | 0.9 | 0.9 | 13 | 0.8
O=[N+]([O-])c1ccc(Cl)c(/C=N/NC(=S)Nc2ccccc2)c1 | 1 | 1 | 0.9 | 7 | 0.3
O=[N+]([O-])c1ccccc1NC(=S)N/N=C/c1ccc(O)c(O)c1 | 11 | 1 | 0.3 | 72* | 0.5
O=C(O)C/C=C(/NC(=O)OCc1ccccc1)C(=O)OCc1ccccc1 | 9 | 2.8* | 0.9 | 6 | 1.9
C/C(CC(=O)Nc1ccc(OCc2ccccc2)cc1)=N\NC(=O)C(=O)Nc1ccc(C)c(Cl)c1 | -2 | 1 | 1 | 3 | 1
CN(Cc1ccccc1)c1ccc(S(=O)(=O)N2CCC(C(=O)O)CC2)cc1[N+](=O)[O-] | 6 | 0.9 | 0.9 | 10 | 0.9
COc1ccc(CCNC(=O)CC2SC(=NCCC(C)C)NC2=O)cc1OC (stereo not given) | -1 | 1 | 0.9 | 14 | 0.9
COc1ccccc1NC(C)=O | 10 | 0.9 | 0.8 | 18 | 0.9
COC(=O)C1=C(C)N(CCCC(=O)O)C(=O)NC1c1cc2c(cc1[N+](=O)[O-])OCO2 (stereo not given) | 17 | 0.8 | 0.6 | 38 | 0.9
O=C1CC(=O)N(Cc2ccco2)C(=S)N1 | 4 | 1.5 | 0.3 | 68* | 1.3
Cc1ccc(C(=O)NCCNS(C)(=O)=O)cc1 | 12 | 1 | 1 | 0 | 1.1
CCc1ccc(N2CSC3=C(C#N)C(c4cccs4)CC(=O)N3C2)cc1 (stereo not given) | -14 | 1.7 | 0.7 | 34 | 1.2
SMILES | G6PDH CS | PMI act satM6P | Diaph act CS | Diaphorase inh | PMI act
CN1c2ccccc2C(C)(C)C12CCCC(=O)N2 (stereo not given) | 1 | 2* | 1 | -4 | 1.4
O=C(Nc1ccc2c(c1)nc1n2CCN(Cc2ccccc2)C1)NC1CCCCC1 | 26 | 1.4 | 0.8 | 17 | 1.2
CCOc1ccc(N2CC(C(=O)Nc3ccccc3F)CC2=O)cc1 (stereo not given) | 0 | 1 | 1 | 4 | 1.1
COc1ccc(C2CC(c3cccs3)=NN2C(=O)COC(=O)C2CCCCC2)cc1OC (stereo not given) | 10 | 0.8 | 0.8 | 25 | 0.9
O=C1NC2(CCCCC2)NN1c1ccccc1 | 7 | 1 | 0.8 | 20 | 0.9
CN1C=C/C(=C\c2cc[n+](C)c3ccccc23)c2ccccc21 | 60* | 0.4 | 0.4 | 55* | 0.4
Cc1ccc(NC(=O)CN2C(=O)S/C(=C/c3ccc(-c4cc(C(=O)O)ccc4C)o3)C2=O)cc1C | 9 | 0.9 | 0.3 | 71* | 0.8
COc1ccc(C(C)=O)cc1CSc1nncn1-c1ccccc1 | 8 | 0.9 | 0.9 | 9 | 0.8
Cc1cc(O)c(/C=N/Nc2ccc(Cl)cc2)c(=O)o1 | 7 | 2.1* | 0.9 | 11 | 1.3
CC(=O)Nc1ccc(C(=O)OCC(=O)N(Cc2ccccc2)C(C)(C)C)cc1 | 0 | 0.8 | 0.5 | 54* | 1
CCc1cc(N2CCOCC2)cc2c1[nH]c1ccccc12 | 29 | 0.3 | 0.5 | 53* | 0.4
COc1c2ccoc2nc2c(OC)c(OCC(OC(C)=O)C(C)(C)O)ccc12 (stereo not given) | 11 | 1 | 0.9 | 6 | 1
COC(=O)c1cccc(Cn2c(Cl)c(/C=N/Nc3ccccc3C)sc2=O)c1 | -5 | 2.5* | 0.8 | 17 | 1.5
Cn1c(N)c(C(=O)COC(=O)c2ccc(S(=O)(=O)N3CCCCC3)cc2)c(=O)n(C)c1=O | 3 | 1 | 1 | 0 | 1.2
Cc1ccc(C(=O)NC(=S)NNC(=O)CCN2CCOCC2)cc1 | -7 | 0.5 | 0.3 | 67* | 0.6
C=CCN1C(=O)N/C(=C/c2ccc(C)o2)C1=O | -9 | 1 | 0.9 | 13 | 1
N#CC(C#N)=C1CCc2ccccc2N1 | 9 | 1.1 | 1 | -5 | 1
Cc1cc2c(N)cccc2nn1 | 52* | 1.3 | 0.6 | 44 | 0.9
Cc1cc([N+](=O)[O-])ccc1NC(=O)CSc1nccc(=O)[nH]1 | 4 | 1 | 1.1 | -6 | 1.1
Cc1ccc(-c2n[nH]c(=S)n2/N=C\c2ccco2)cc1 | -19 | 0.9 | 0.5 | 46 | 0.9

Assay outcomes as filed in PubChem.
